Measured values: ChEMBL document CHEMBL1667809, “Synthesis and in vitro antibacterial activity of 7-(3-alkoxyimino-5-amino/methylaminopiperidin-1-yl)fluoroquinolone derivatives” (Bioorg Med Chem Lett, 2011)
≈ marks a conversion by molar mass, not a printed value.

Tests used:
[1] = tested on: Staphylococcus aureus; test: Antibacterial activity against methicillin-resistant Staphylococcus aureus 10-05 after 18 to 24 hrs by agar dilution method; type: functional
In short: (§1)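 Agar dilution on Petri dishes, each inoculated with 10⁴ cfu. Plates incubated at 35 °C for 18–24 h. MIC taken as the lowest test-compound concentration giving no visible growth on the plate. Reference drugs gemifloxacin, ciprofloxacin and levofloxacin run alongside for comparison.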

[2] = tested on: Escherichia coli; test: Antibacterial activity against Escherichia coli 10-02 after 18 to 24 hrs by agar dilution method; type: functional
In short: (§2)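 Agar dilution on Petri dishes, each inoculated with 10⁴ cfu of the strain and incubated at 35 °C for 18–24 h. MIC read as the lowest compound concentration giving no visible growth on the plate.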

[3] = tested on: Staphylococcus aureus; test: Antibacterial activity against Staphylococcus aureus ATCC 25923 after 18 to 24 hrs by agar dilution method; type: functional; in short: as §2
[4] = tested on: Staphylococcus epidermidis; test: Antibacterial activity against methicillin-resistant Staphylococcus epidermidis 10-5 after 18 to 24 hrs by agar dilution method; type: functional; in short: as §1
[5] = tested on: Escherichia coli; test: Antibacterial activity against Escherichia coli ATCC 25922 after 18 to 24 hrs by agar dilution method; type: functional; in short: as §2
[6] = tested on: Streptococcus pneumoniae; test: Antibacterial activity against Streptococcus pneumoniae 1001 after 18 to 24 hrs by agar dilution method; type: functional; in short: as §2
[7] = tested on: Staphylococcus epidermidis; test: Antibacterial activity against methicillin-sensitive Staphylococcus epidermidis 10-4 after 18 to 24 hrs by agar dilution method; type: functional; in short: as §2
[8] = tested on: Pseudomonas aeruginosa; test: Antibacterial activity against Pseudomonas aeruginosa 10-1 after 18 to 24 hrs by agar dilution method; type: functional; in short: as §2
[9] = tested on: Klebsiella pneumoniae; test: Antibacterial activity against Klebsiella pneumoniae 10-1 after 18 to 24 hrs by agar dilution method; type: functional; in short: as §2
[10] = tested on: Staphylococcus aureus; test: Antibacterial activity against methicillin-sensitive Staphylococcus aureus 10-04 after 18 to 24 hrs by agar dilution method; type: functional; in short: as §2
[11] = Cytotoxicity against african green monkey Vero cells after 24 hrs; type: cell-based; details: chlorocebus sabaeus
In short: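 Vero cells exposed to graded compound concentrations for 24 h, then viability assessed; CC₅₀ derived from the viability data.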

[12] = tested on: Streptococcus pyogenes; test: Antibacterial activity against Streptococcus hemolyticus 1002 after 18 to 24 hrs by agar dilution method; type: functional; in short: as §2
[13] = tested on: Pseudomonas aeruginosa; test: Antibacterial activity against Pseudomonas aeruginosa ATCC 27853 after 18 to 24 hrs by agar dilution method; type: functional; in short: as §2
[14] = tested on: Staphylococcus aureus; test: Ratio of compound MIC to GMFX MIC for methicillin-sensitive Staphylococcus aureus 10-04; type: functional
[15] = tested on: Staphylococcus epidermidis; test: Ratio of compound MIC to GMFX MIC for methicillin-resistant Staphylococcus epidermidis 10-5; type: functional
[16] = tested on: Staphylococcus aureus; test: Ratio of compound MIC to CPFX MIC for methicillin-sensitive Staphylococcus aureus 10-04; type: functional
[17] = tested on: Staphylococcus epidermidis; test: Ratio of compound MIC to CPFX MIC for methicillin-resistant Staphylococcus epidermidis 10-5; type: functional
[18] = tested on: Staphylococcus aureus; test: Ratio of compound MIC to LVFX MIC for methicillin-sensitive Staphylococcus aureus 10-04; type: functional
[19] = tested on: Staphylococcus epidermidis; test: Ratio of compound MIC to LVFX MIC for methicillin-resistant Staphylococcus epidermidis 10-5; type: functional

Row | SMILES | MIC [1] | MIC [2] | MIC [3] | MIC [4] | MIC [5] | MIC [6] | MIC [7] | MIC [8] | MIC [9] | MIC [10] | CC50 at 24 h [11] | MIC [12] | MIC [13] | Ratio [14] | Ratio [15] | Ratio [16] | Ratio [17] | Ratio [18] | Ratio [19]
1 | CO/N=C1\CC(N)CN(c2nc3c(cc2F)c(=O)c(C(=O)O)cn3C2CC2)C1 (stereo not given) | 128 µg/mL (≈ 329 µM) | 0.25 µg/mL (≈ 0.642 µM) | 4 µg/mL (≈ 10.3 µM) | 16 µg/mL (≈ 41.1 µM) | 0.25 µg/mL (≈ 0.642 µM) | 4 µg/mL (≈ 10.3 µM) | 2 µg/mL (≈ 5.14 µM) | 128 µg/mL (≈ 329 µM) | 128 µg/mL (≈ 329 µM) | 8 µg/mL (≈ 20.5 µM) | 822 µM | 128 µg/mL (≈ 329 µM) | 128 µg/mL (≈ 329 µM) | – | – | – | – | – | –
2 | CCO/N=C1\CC(N)CN(c2nc3c(cc2F)c(=O)c(C(=O)O)cn3C2CC2)C1 (stereo not given) | 16 µg/mL (≈ 39.7 µM) | 0.5 µg/mL (≈ 1.24 µM) | 4 µg/mL (≈ 9.92 µM) | 8 µg/mL (≈ 19.8 µM) | 0.25 µg/mL (≈ 0.62 µM) | 4 µg/mL (≈ 9.92 µM) | 4 µg/mL (≈ 9.92 µM) | 128 µg/mL (≈ 317 µM) | 128 µg/mL (≈ 317 µM) | 2 µg/mL (≈ 4.96 µM) | 967 µM | 128 µg/mL (≈ 317 µM) | 128 µg/mL (≈ 317 µM) | – | – | – | – | – | –
3 | CNC1C/C(=N\OC)CN(c2nc3c(cc2F)c(=O)c(C(=O)O)cn3C2CC2)C1 (stereo not given) | 128 µg/mL (≈ 317 µM) | 0.25 µg/mL (≈ 0.62 µM) | 0.5 µg/mL (≈ 1.24 µM) | 16 µg/mL (≈ 39.7 µM) | 0.25 µg/mL (≈ 0.62 µM) | 4 µg/mL (≈ 9.92 µM) | 2 µg/mL (≈ 4.96 µM) | > 128 µg/mL | > 128 µg/mL | 4 µg/mL (≈ 9.92 µM) | 645 µM | > 128 µg/mL | 128 µg/mL (≈ 317 µM) | – | – | – | – | – | –
4 | CCO/N=C1\CC(NC)CN(c2nc3c(cc2F)c(=O)c(C(=O)O)cn3C2CC2)C1 (stereo not given) | 8 µg/mL (≈ 19.2 µM) | 0.25 µg/mL (≈ 0.599 µM) | 2 µg/mL (≈ 4.79 µM) | 16 µg/mL (≈ 38.3 µM) | 0.25 µg/mL (≈ 0.599 µM) | 4 µg/mL (≈ 9.58 µM) | 8 µg/mL (≈ 19.2 µM) | > 128 µg/mL | > 128 µg/mL | 4 µg/mL (≈ 9.58 µM) | 731 µM | > 128 µg/mL | 128 µg/mL (≈ 307 µM) | – | – | – | – | – | –
5 | CNC1C/C(=N\OC)CN(c2c(F)cc3c(=O)c(C(=O)O)cn(C4CC4)c3c2OC)C1 (stereo not given) | 2 µg/mL (≈ 4.62 µM) | 0.25 µg/mL (≈ 0.578 µM) | 0.5 µg/mL (≈ 1.16 µM) | 4 µg/mL (≈ 9.25 µM) | 0.25 µg/mL (≈ 0.578 µM) | 0.5 µg/mL (≈ 1.16 µM) | 1 µg/mL (≈ 2.31 µM) | 128 µg/mL (≈ 296 µM) | 128 µg/mL (≈ 296 µM) | 0.5 µg/mL (≈ 1.16 µM) | 1090 µM | 8 µg/mL (≈ 18.5 µM) | 64 µg/mL (≈ 148 µM) | 4 | 2 | 4 | 4 | 4 | 2
6 | CCO/N=C1\CC(NC)CN(c2c(F)cc3c(=O)c(C(=O)O)cn(C4CC4)c3c2OC)C1 (stereo not given) | 8 µg/mL (≈ 17.9 µM) | 0.25 µg/mL (≈ 0.56 µM) | 0.5 µg/mL (≈ 1.12 µM) | 4 µg/mL (≈ 8.96 µM) | 0.25 µg/mL (≈ 0.56 µM) | 1 µg/mL (≈ 2.24 µM) | 0.25 µg/mL (≈ 0.56 µM) | 128 µg/mL (≈ 287 µM) | 128 µg/mL (≈ 287 µM) | 0.5 µg/mL (≈ 1.12 µM) | 1520 µM | 128 µg/mL (≈ 287 µM) | 128 µg/mL (≈ 287 µM) | 4 | 2 | 4 | 4 | 4 | 2
7 | CO/N=C1\CC(N)CN(c2c(F)cc3c(=O)c(C(=O)O)cn(C4CC4)c3c2F)C1 (stereo not given) | 8 µg/mL (≈ 19.7 µM) | 0.25 µg/mL (≈ 0.615 µM) | 0.25 µg/mL (≈ 0.615 µM) | 8 µg/mL (≈ 19.7 µM) | 0.25 µg/mL (≈ 0.615 µM) | 0.25 µg/mL (≈ 0.615 µM) | 4 µg/mL (≈ 9.84 µM) | 128 µg/mL (≈ 315 µM) | 128 µg/mL (≈ 315 µM) | 0.5 µg/mL (≈ 1.23 µM) | 739 µM | 128 µg/mL (≈ 315 µM) | 128 µg/mL (≈ 315 µM) | 4 | – | 4 | – | 4 | –
8 | CCO/N=C1\CC(N)CN(c2c(F)cc3c(=O)c(C(=O)O)cn(C4CC4)c3c2F)C1 (stereo not given) | 4 µg/mL (≈ 9.51 µM) | 0.25 µg/mL (≈ 0.595 µM) | 0.25 µg/mL (≈ 0.595 µM) | 4 µg/mL (≈ 9.51 µM) | 0.25 µg/mL (≈ 0.595 µM) | 0.25 µg/mL (≈ 0.595 µM) | 0.5 µg/mL (≈ 1.19 µM) | > 128 µg/mL | 64 µg/mL (≈ 152 µM) | 0.5 µg/mL (≈ 1.19 µM) | 1320 µM | 64 µg/mL (≈ 152 µM) | 8 µg/mL (≈ 19 µM) | 4 | 2 | 4 | 4 | 4 | 2
9 | CNC1C/C(=N\OC)CN(c2c(F)cc3c(=O)c(C(=O)O)cn(C4CC4)c3c2F)C1 (stereo not given) | 8 µg/mL (≈ 19 µM) | 0.25 µg/mL (≈ 0.595 µM) | 0.25 µg/mL (≈ 0.595 µM) | 2 µg/mL (≈ 4.76 µM) | 0.25 µg/mL (≈ 0.595 µM) | 1 µg/mL (≈ 2.38 µM) | 2 µg/mL (≈ 4.76 µM) | 128 µg/mL (≈ 304 µM) | 128 µg/mL (≈ 304 µM) | 2 µg/mL (≈ 4.76 µM) | 1020 µM | 8 µg/mL (≈ 19 µM) | 8 µg/mL (≈ 19 µM) | – | 2 | – | – | – | 2
